Data taken from ChEMBL document CHEMBL4033790, “Design and Synthesis of Novel Deuterated Ligands Functionally Selective for the γ-Aminobutyric Acid Type A Receptor (GABAAR) α6 Subtype with Improved Metabolic Stability and Enhanced Bioavailability” (J Med Chem, 2018).
The source made the active and inactive calls. The rule behind the calls is not given here.

Columns and labels:
Mus musculus [1] = experiment: Neurotoxicity in Swiss Webster mouse assessed as induction of motor impairment at 55 mg/kg administered via oral gavage measured after 10 to 60 mins by rotarod method; assay type: toxicity, organism-based; settings: in vivo
Mus musculus [2] = experiment: Neurotoxicity in Swiss Webster mouse assessed as induction of motor impairment at 40 mg/kg administered via oral gavage measured after 10 to 60 mins by rotarod method; assay type: toxicity, organism-based; settings: in vivo
How it was run: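 Female mice were given a single oral gavage dose of 40 mg/kg, either in 50% PBS/40% propylene glycol/10% DMSO or, for poorly soluble compounds, in 2% polyethylene glycol plus 2.5% hydroxymethyl cellulose. Rotarod performance was tested 10, 30 and 60 min after dosing, with diazepam 5 mg/kg as positive control.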

Mus musculus [3] = experiment: Hyperlocomotor activity in C57BL/6 mouse assessed as total distance travelled at 3 to 10 mg/kg, ip after 60 mins in presence of diazepam; assay type: ADME, organism-based; settings: in vivo, 1 h
Brain = experiment: Unbound AUC in Wistar rat brain at 10 mg/kg, ip administered as single dose measured at 5 to 720 mins post dose by HPLC-MS/MS analysis; assay type: ADME, organism-based; settings: in vivo
How it was run: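 Free fraction in rat plasma and brain tissue was measured in vitro by rapid equilibrium dialysis. Exposure came from male Wistar rats (250-350 g) given a single 10 mg/kg IP dose, as a 5 mg/ml suspension in 85% water, 14% propylene glycol and 1% Tween 80. Three rats per time point (5–720 min); brain analysed by HPLC-MS/MS after solid-phase extraction.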

[4] = Drug metabolism in mouse liver microsomes assessed as CYP450 mediated-O-demethylated 7-hydroxy-2-[4-(trideuteriomethoxy)phenyl]-5H-pyrazolo[4,3-c]quinolin-3-one metabolite formation after 60 mins by LC-MS analysis; assay type: ADME; settings: 1 h
How it was run: (§1)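 The 60-min samples from the human or mouse liver microsome incubations (10 µM compound, 0.5 mg/mL protein, NADPH regenerating system, 37 °C, pH 7.4) were run on LC-MS in SIM mode with dual ESI/APCI ionization. The method was calibrated to each component's retention time and mass, and the peak intensities of the parent and O-demethylated metabolites were measured.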

[5] = Drug metabolism in human liver microsomes assessed as CYP450 mediated-O-demethylated 2-(4-hydroxyphenyl)-7-methoxy-2H-pyrazolo[4,3-c]quinolin-3(5H)-one metabolite formation after 60 mins by LC-MS analysis; assay type: ADME; settings: 1 h; how it was run: as §1
[6] = molecular target: Voltage-gated inwardly rectifying potassium channel KCNH2 (Homo sapiens, UniProt Q12809); experiment: Displacement of [3H]-dofetilide from human ERG expressed in HEK cell membranes at >10 uM after 60 to 90 mins by scintillation counting
HepG2 = experiment: Cytotoxicity against human HepG2 cells assessed as reduction in cell viability up to 400 uM after 48 hrs by CellTiter-Glo assay; assay type: cell-based; settings: hepg2, 48 h
How it was run: (§2)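 HEK293T and HepG2 cells grown in high-glucose DMEM with non-essential amino acids, 10 mM HEPES, penicillin/streptomycin and 10% heat-inactivated FBS. Cells were harvested with trypsin and plated; compound was pin-transferred 3 h later. Incubation was 48 h, then CellTiter-Glo luminescence was read. Controls were DMSO (negative) and a cytotoxic aminoketone (positive). Quadruplicates, three independent runs, normalized to controls, nonlinear regression.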

Rattus norvegicus [7] = experiment: Toxicity in Wistar rat assessed as grip strength by measuring peak force of pull necessary to overcome strength of animal's grip at 10 mg/kg, ip (reference value: 2.79 +/- 0.16 kg/kg); assay type: organism-based; settings: in vivo
[8] = Oral bioavailability in Wistar rat plasma at 2 mg/kg administered as single dose via gavage by HPLC-MS/MS analysis; assay type: ADME, organism-based
How it was run: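 Male Wistar rats (250-350 g) received a single 2 mg/kg dose, nanoemulsion formulation, by oral gavage or IV. Three rats per time point (5, 30, 120, 480, 1440 min); plasma and brain collected. Compound extracted by solid-phase extraction and quantified by HPLC-MS/MS. Absolute oral bioavailability was calculated from plasma AUC after the two routes.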

Rattus norvegicus [9] = experiment: Toxicity in Wistar rat assessed as closed arm entries at 10 mg/kg, ip administered for 45 mins measured for 5 min by elevated plus maze apparatus method (reference value: 3.63 +/- 0.42); assay type: organism-based; settings: in vivo
HEK-293T = experiment: Cytotoxicity against HEK293T cells assessed as reduction in cell viability up to 400 uM after 48 hrs by CellTiter-Glo assay; assay type: cell-based; settings: human; how it was run: as §2
[10] = molecular target: GABA-A receptor; alpha-2/beta-3/gamma-2 (Homo sapiens) (UniProt P18507+P28472+P47869); experiment: Positive allosteric modulation of GABA-A receptor alpha2beta3gamma2 (unknown origin) expressed in Xenopus laevis oocytes assessed as potentiation of EC3 GABA induced currents up to 1 uM at -60 mV holding potential by electrophysiological method relative to GABA; assay type: cell-based
How it was run: (§3)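 Stage 5–6 defolliculated Xenopus oocytes were injected with 2.5 ng total mRNA per oocyte: α1, α2, α3 or α5 with β3 and γ2 at 1:1:5, and α4 or α6 with β3 and γ2 at 3:1:5. Oocytes were kept ≥36 h at 18 °C in NDE medium before recording. Compounds were co-applied with GABA titrated to EC3-5 for each oocyte. Curves were fitted with the Hill equation; mean ± SEM from ≥3 oocytes across two batches.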

Liver = experiment: Half life in mouse liver microsomes at 10 uM by LC-MS/MS analysis; assay type: ADME, microsome
How it was run: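 Compound at 10 μM final was preincubated 5 min at 37 °C with NADPH regenerating system in phosphate buffer, pH 7.4. Human or mouse liver microsomes (0.5 mg/mL protein) were added to start the reaction. Samples were taken at 0 (no microsomes) and 10–60 min and measured by LC-MS/MS against an internal standard. Half-life = 0.693/k, with k the slope of ln peak-area ratio versus time. Three experiments, each in duplicate.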

[11] = molecular target: 5-hydroxytryptamine receptor 7 (Homo sapiens) (UniProt P34969); experiment: Displacement of [3H]-LSD from human recombinant 5HT7 receptor expressed in HEK293 cells at 10 uM after 60 to 90 mins by scintillation counting; assay type: cell-based
[12] = molecular target: GABA-A receptor; alpha-6/beta-3/gamma-2 (Homo sapiens) (UniProt P18507+P28472+Q16445); experiment: Positive allosteric modulation of GABA-A receptor alpha6beta3gamma2 (unknown origin) expressed in Xenopus laevis oocytes assessed as potentiation of EC3 GABA induced currents at 30 uM at -60 mV holding potential by electrophysiological method relative to GABA; assay type: cell-based; how it was run: as §3
Rattus norvegicus [13] = species on record: Rattus norvegicus; experiment: Displacement of [3H]-flunitrazepam from rat brain GABA-A receptor benzodiazepine site […] at 10 uM after 60 to 90 mins by scintillation counting
[14] = molecular target: GABA-A receptor; alpha-3/beta-3/gamma-2 (Homo sapiens) (UniProt P18507+P28472+P34903); experiment: Positive allosteric modulation of GABA-A receptor alpha3beta3gamma2 (unknown origin) expressed in Xenopus laevis oocytes assessed as potentiation of EC3 GABA induced currents up to 1 uM at -60 mV holding potential by electrophysiological method relative to GABA; assay type: cell-based; how it was run: as §3
[15] = molecular target: Mu-type opioid receptor (Homo sapiens) (UniProt P35372); experiment: Displacement of [3H]-DAMGO from human recombinant MOR expressed in HEK293 cells at 10 uM after 60 to 90 mins by scintillation counting; assay type: cell-based
Sequence of Mu-type opioid receptor (Homo sapiens) (P35372 whole entry): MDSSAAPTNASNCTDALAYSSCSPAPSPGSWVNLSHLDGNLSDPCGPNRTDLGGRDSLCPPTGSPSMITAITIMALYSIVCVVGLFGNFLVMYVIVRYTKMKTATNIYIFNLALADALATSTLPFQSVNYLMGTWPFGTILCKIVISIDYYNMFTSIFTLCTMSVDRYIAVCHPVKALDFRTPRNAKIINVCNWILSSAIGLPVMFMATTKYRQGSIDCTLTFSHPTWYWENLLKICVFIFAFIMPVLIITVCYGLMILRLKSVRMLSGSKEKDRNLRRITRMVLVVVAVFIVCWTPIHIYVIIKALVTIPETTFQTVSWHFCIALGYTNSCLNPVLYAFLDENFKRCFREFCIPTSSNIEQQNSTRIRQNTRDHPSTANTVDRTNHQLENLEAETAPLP

Sequence of Voltage-gated inwardly rectifying potassium channel KCNH2 (Q12809 whole entry): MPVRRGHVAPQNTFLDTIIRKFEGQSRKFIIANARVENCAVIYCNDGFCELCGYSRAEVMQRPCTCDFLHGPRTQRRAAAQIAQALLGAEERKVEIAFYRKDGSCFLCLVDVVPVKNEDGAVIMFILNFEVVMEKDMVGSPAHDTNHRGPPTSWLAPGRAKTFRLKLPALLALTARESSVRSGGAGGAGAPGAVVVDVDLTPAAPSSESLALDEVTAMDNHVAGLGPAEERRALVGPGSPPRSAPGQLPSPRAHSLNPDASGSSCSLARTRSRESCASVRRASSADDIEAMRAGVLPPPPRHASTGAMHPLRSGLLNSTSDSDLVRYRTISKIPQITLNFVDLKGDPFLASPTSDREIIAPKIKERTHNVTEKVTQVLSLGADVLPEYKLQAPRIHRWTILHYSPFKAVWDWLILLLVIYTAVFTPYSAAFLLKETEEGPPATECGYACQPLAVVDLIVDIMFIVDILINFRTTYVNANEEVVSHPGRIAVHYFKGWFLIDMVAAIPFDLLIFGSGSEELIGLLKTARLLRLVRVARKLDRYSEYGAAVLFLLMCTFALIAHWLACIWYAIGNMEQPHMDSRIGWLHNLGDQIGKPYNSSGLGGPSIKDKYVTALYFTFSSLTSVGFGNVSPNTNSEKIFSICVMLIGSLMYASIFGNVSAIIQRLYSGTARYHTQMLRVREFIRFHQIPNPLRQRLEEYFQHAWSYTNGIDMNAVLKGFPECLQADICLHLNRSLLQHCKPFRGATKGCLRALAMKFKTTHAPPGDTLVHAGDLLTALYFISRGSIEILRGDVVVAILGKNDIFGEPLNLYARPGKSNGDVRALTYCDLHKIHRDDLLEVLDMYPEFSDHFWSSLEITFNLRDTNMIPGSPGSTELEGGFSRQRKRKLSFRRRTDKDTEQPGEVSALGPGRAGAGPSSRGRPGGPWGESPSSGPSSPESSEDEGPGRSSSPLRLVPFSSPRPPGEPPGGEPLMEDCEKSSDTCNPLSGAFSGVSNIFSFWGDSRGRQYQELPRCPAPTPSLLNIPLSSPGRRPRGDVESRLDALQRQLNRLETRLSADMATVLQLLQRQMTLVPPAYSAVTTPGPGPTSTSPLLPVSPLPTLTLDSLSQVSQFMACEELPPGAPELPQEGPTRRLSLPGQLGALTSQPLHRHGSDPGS
Sequence of 5-hydroxytryptamine receptor 7 (Homo sapiens) (P34969 whole entry): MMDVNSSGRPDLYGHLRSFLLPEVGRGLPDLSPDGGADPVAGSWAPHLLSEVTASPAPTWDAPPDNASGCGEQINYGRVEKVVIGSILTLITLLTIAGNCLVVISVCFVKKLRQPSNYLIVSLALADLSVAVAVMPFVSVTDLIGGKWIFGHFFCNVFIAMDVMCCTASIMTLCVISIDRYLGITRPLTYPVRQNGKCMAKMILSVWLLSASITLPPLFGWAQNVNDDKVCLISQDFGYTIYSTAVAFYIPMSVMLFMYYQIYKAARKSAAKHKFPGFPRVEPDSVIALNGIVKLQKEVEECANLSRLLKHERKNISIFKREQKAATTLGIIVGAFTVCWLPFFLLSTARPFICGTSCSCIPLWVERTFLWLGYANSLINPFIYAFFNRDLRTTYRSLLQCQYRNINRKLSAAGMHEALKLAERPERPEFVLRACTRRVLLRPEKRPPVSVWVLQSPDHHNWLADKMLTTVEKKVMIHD

| SMILES | Activity (Mus musculus [1]) | Activity (Mus musculus [2]) | Activity (Mus musculus [3]) | fAUC (Brain) [ng·h/g] | Drug metabolism [4] | Drug metabolism [5] | inhibition (INH) [6] | Activity (HepG2) | Activity (Rattus norvegicus [7]) [kg/kg] | bioavailability [8] [%] | Activity (Rattus norvegicus [9]) | Activity (HEK-293T) | Activity [10] [%] | t1/2 (Liver) [h] | inhibition [11] | Activity [12] [%] | Activity ([12]; tested as the 2H-labelled form) | inhibition (Rattus norvegicus [13]) | Activity [14] [%] | inhibition [15] |
| --- | --- | --- | --- | --- | --- | --- | --- | --- | --- | --- | --- | --- | --- | --- | --- | --- | --- | --- | --- | --- |
| [2H]C([2H])([2H])Oc1ccc(-n2nc3c4ccc(OC)cc4[nH]cc-3c2=O)cc1 | Non-Toxic | Non-Toxic | Toxic | 651.72 | Metabolite_Detected | Metabolite_Detected | Not Active | Non-Toxic | 2.67 | 100 | 2.63 | Non-Toxic | – | – | – | – | – | – | – | – |
| COc1ccc(-n2nc3c4ccc(OC)cc4[nH]cc-3c2=O)cc1 | – | Non-Toxic | – | – | – | – | Not Active | – | – | 66.9 | – | – | < 0 | 3.2 | Active | 900 | inactive | Active | < 0 | Active |
